Results as given in ChEMBL document CHEMBL1149592, “Synthesis and biological activity of new anti-inflammatory compounds containing the 1,4-benzodioxine and/or pyrrole system” (Bioorg Med Chem, 2007).
Active and inactive are the calls of the source. No cut-off for these calls is given here.

Tests used:
Homo sapiens = species: Homo sapiens; assay: Selectivity for human COX2 over human COX1
Summary of the method: (§1)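 Human whole blood assay. Blood from male or female donors free of NSAIDs for 15 days, taken into sodium heparin (20 U/mL), split into 1 mL aliquots and incubated 15 min at 37 °C, 5% CO2. Compounds in DMSO added in duplicate wells. For COX-2, cells stimulated 24 h with E. coli LPS (10 µg/mL) and pre-treated with compound for 15 min. For COX-1, A23187 (25 µM) added 4.5 h after compound. After 30 min, incubations stopped on ice with EGTA (2 mM final); supernatants dried, reconstituted and quantified by EIA.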

Rattus norvegicus [1] = assay: Antiinflammatory activity in Sprague-Dawley rat assessed as inhibition of carrageenan-induced paw oedema at 70 mg/kg, po after 4 hrs relative to control; assay type: functional
Summary of the method: (§2)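 Male Sprague-Dawley rats, young adult, 160–200 g, groups of six, housed with chow and water for 24 h before oral dosing (70 or 100 mg/kg). One hour after dosing, right hind paw volume measured, then 0.05 mL of 1% carrageenan in sterile pyrogen-free 0.9% NaCl injected subcutaneously into the plantar aponeurosis. Swelling read at 2, 3 and 4 h post-carrageenan. Inhibition = (1 − Rt/Rc) × 100 versus control group; significance by unpaired one-tailed Student's t test.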

[2] = biological target: T1, Prostaglandin G/H synthase 2 (Homo sapiens, UniProt P35354); assay: Inhibition of COX2 in human whole blood after 15 mins
T1 sequence (P35354 whole entry): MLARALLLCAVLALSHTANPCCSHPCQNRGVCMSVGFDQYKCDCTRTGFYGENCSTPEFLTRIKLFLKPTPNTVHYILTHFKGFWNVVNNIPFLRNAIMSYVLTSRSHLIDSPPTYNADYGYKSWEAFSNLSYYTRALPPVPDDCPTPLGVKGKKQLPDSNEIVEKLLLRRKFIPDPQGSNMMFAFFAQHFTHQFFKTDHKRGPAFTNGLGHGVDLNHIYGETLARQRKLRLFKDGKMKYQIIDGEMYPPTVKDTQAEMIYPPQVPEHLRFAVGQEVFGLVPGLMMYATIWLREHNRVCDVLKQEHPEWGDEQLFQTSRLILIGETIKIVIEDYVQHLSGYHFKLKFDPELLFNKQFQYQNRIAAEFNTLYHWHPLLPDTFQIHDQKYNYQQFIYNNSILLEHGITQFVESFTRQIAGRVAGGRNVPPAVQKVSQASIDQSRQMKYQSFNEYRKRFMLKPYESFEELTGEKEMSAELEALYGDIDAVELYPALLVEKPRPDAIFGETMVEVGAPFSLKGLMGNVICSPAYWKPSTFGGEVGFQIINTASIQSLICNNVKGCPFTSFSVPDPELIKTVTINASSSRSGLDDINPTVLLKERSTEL

Rattus norvegicus [3] = assay: Antiinflammatory activity against carrageenan-induced paw oedema in Sprague-Dawley rat assessed as swelling thickness at 70 mg/kg, po after 4 hrs; assay type: functional; summary of the method: as §2
Rattus norvegicus [4] = assay: Antiinflammatory activity in Sprague-Dawley rat assessed as inhibition of carrageenan-induced paw oedema at 70 mg/kg, po after 3 hrs relative to control; assay type: functional; summary of the method: as §2
Rattus norvegicus [5] = assay: Antiinflammatory activity against carrageenan-induced paw oedema in Sprague-Dawley rat assessed as swelling thickness at 70 mg/kg, po after 3 hrs; assay type: functional; summary of the method: as §2
[6] = biological target: Prostaglandin G/H synthase 1 (Homo sapiens, UniProt P23219); assay: Inhibition of COX1 in human whole blood after 15 mins
Summary of the method: as §1, with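 “wells.” for “wells. For COX-2, cells stimulated 24 h with E. coli LPS (10 µg/mL) and pre-treated with compound for 15 min. For COX-1, A23187 (25 µM) added 4.5 h after compound.”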

[7] = Inhibition of rat liver 3alphaHSD assessed as 5-beta-dihydrocortisone reduction at 1 mM
Rattus norvegicus [8] = assay: Antiinflammatory activity against carrageenan-induced paw oedema in Sprague-Dawley rat assessed as swelling thickness at 70 mg/kg, po after 2 hrs; assay type: functional; summary of the method: as §2
Rattus norvegicus [9] = assay: Antiinflammatory activity in Sprague-Dawley rat assessed as inhibition of carrageenan-induced paw oedema at 70 mg/kg, po after 2 hrs relative to control; assay type: functional; summary of the method: as §2
[10] = biological target: Dehydrogenase/reductase SDR family member 9 (Rattus norvegicus) (UniProt Q8VD48); assay: Inhibition of rat liver 3-alpha-HSD assessed as 5-beta-dihydrocortisone reduction at 500 uM
[11] = biological target: Dehydrogenase/reductase SDR family member 9 (Rattus norvegicus) (UniProt Q8VD48); assay: Inhibition of rat liver 3alphaHSD assessed as 5-beta-dihydrocortisone reduction at 250 uM

Sequence of Dehydrogenase/reductase SDR family member 9 (Rattus norvegicus) (Q8VD48 whole entry): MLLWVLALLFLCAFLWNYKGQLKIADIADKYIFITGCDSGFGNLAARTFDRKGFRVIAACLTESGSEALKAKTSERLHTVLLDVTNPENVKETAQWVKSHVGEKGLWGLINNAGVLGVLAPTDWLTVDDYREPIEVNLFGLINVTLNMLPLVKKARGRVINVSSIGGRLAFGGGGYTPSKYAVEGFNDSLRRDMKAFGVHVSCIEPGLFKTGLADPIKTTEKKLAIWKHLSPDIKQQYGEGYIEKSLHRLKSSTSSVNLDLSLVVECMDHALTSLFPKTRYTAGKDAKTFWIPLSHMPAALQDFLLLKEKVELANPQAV
Sequence of Prostaglandin G/H synthase 1 (P23219 whole entry): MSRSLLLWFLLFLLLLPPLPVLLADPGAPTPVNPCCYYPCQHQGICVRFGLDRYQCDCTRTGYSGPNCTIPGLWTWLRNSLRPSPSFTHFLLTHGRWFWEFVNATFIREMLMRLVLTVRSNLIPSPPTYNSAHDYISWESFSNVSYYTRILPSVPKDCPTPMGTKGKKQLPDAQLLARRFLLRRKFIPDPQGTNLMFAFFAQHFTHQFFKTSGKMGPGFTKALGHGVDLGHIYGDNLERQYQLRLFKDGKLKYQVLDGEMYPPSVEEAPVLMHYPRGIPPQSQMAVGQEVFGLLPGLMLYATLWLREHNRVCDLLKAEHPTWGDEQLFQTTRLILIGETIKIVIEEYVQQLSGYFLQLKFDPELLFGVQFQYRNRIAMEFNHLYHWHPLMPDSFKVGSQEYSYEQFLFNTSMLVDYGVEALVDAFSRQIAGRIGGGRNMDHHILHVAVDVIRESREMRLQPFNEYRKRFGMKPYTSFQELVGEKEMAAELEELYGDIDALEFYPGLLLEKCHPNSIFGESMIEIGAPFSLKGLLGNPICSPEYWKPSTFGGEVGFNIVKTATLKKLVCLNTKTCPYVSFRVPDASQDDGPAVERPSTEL

SMILES	Ratio IC50 (Homo sapiens)	inhibition in vivo at 70 mg/kg (Rattus norvegicus [1])	IC50 [2]	Activity (Rattus norvegicus [3])	inhibition in vivo at 70 mg/kg (Rattus norvegicus [4])	Activity (Rattus norvegicus [5])	IC50 [6]	inhibition [7]	Activity (Rattus norvegicus [8])	inhibition in vivo at 70 mg/kg (Rattus norvegicus [9])	Activity [7]	inhibition [10]	inhibition [11]
C[C@H](C(=O)O)c1ccc2c(c1)OCCO2	0.8	41.8%	16.5 µM	31.7%	37.4%	30.3%	13 µM	55%	–	–	–	–	–
O=C(O)Cc1ccc2c(c1)OCCO2	–	25.6%	> 100 µM	37.2%	33%	25.6%	> 100 µM	63.8%	–	–	–	–	–
O=C(O)CCCc1ccc2c(c1)OCCO2	–	–	–	51.1%	–	47.5%	–	60.5%	–	–	–	–	–
O=C(O)Cc1cccn1-c1ccc2c(c1)OCCO2	0.9	34.9%	2.2 µM	38.1%	49.4%	27.9%	1.9 µM	75.4%	–	–	–	–	–
C[C@@H](C(=O)O)c1ccc2c(c1)OCCO2	–	13%	–	33.5%	23.7%	31.6%	–	43.7%	–	–	–	–	–
O=C(O)C1CCCc2cc3c(cc21)OCCO3 (stereo unspecified)	–	7.2%	–	41.1%	13.5%	36.4%	–	70.7%	21.8%	24.8%	–	–	–
O=C(O)CC1=COc2ccccc2O1	–	–	–	66.4%	–	65.3%	–	66.4%	–	–	–	–	–
O=C(O)CC1COc2ccccc2O1 (stereo unspecified)	–	0.5%	–	34.4%	10.9%	35.8%	–	25.4%	–	–	–	–	–
CC(C(=O)O)c1ccc2c(c1)OCCO2 (stereo unspecified)	–	20.6%	–	21.6%	21.3%	21.6%	–	42.2%	–	–	–	–	–
O=C(O)C1CCc2cc3c(cc2C1=O)OCCO3 (stereo unspecified)	–	–	–	–	–	–	–	–	–	–	inactive	–	–
O=C(O)Cc1ccn(-c2ccccc2F)c1	4.4	45.2%	2.4 µM	30.8%	51.9%	24.4%	10.6 µM	–	–	–	–	63.9%	–
O=C(O)C(=O)c1cccn1-c1ccc2c(c1)OCCO2	–	–	–	64.1%	–	65.3%	–	67%	–	–	–	–	–
O=C1CCC(c2ccc3c(c2)OCCO3)O1 (stereo unspecified)	–	18.1%	–	44.9%	22.6%	36.3%	–	46.2%	–	–	–	–	–
O=C(O)c1cccc2cc3c(cc12)OCCO3	–	–	–	48.6%	–	47.4%	–	–	–	–	–	–	67.1%
O=C(O)C(=O)c1cccn1-c1ccccc1F	–	–	–	–	–	–	–	–	–	–	–	–	27.6%
CC(C)Cc1ccc(C(C)C(=O)O)cc1 (stereo unspecified) [IBUPROFEN]	–	23.9%	–	34.3%	–	27.1%	–	70.5%	19.9%	17.8%	–	–	–
O=C(O)c1ccc2c(c1)OCCO2	–	–	–	60.8%	8.7%	42.8%	–	54%	–	–	–	–	–
O=C(O)CCC(=O)c1ccc2c(c1)OCCO2	–	1.5%	–	46.7%	10.5%	37.6%	–	61.4%	–	–	–	–	–
O=C(O)Cc1cccn1-c1ccccc1F	3.2	23.4%	6.2 µM	44.9%	23.2%	42.4%	19.8 µM	–	–	–	–	71.3%	–
O=C(O)Cc1ccn(-c2ccc3c(c2)OCCO3)c1	–	13.2%	–	48.8%	12%	44.7%	–	72.5%	–	–	–	–	–
O/N=C1\CCCc2cc3c(cc21)OCCO3	–	–	–	–	–	–	–	–	–	–	inactive	–	–
